Hits are enriched below; roughly 11% of the tested compounds scored in any of these assays.
M1 antagonist: blocks the rat M1 muscarinic receptor response to acetylcholine. P08482. CHO-M1 cells, Fluo-4 calcium, ACh EC80 antagonist mode; stronger effect = lower value. B-score at 10 µM. 3.4% of 64,000 active;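 active = calcium fluorescence response, raw or row-and-column corrected B-score, differing from the plate sample mean either way at a set confidence level, mostly lower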
S1P1 ag-PAM: agonists and agonism potentiators of human S1P1 receptor | P21453 | S1P1 CRE-bla cells, forskolin, beta-lactamase FRET, potentiator mode; S1P1 agonist co-added at EC20, 2 nM; 100% = saturating reference agonist, 0% = basal | activation, % at 9.5 µM | 0.57% of 56,000 active | AID 449;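 active = activation above a cutoff set at the mean activation of all tested compounds plus 3 SD, cut at about 54% in these data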;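 also: forskolin at 4 µM as EC80 and the EC20 agonist is SEW2871; 100% = SEW2871 at its EC100 plus forskolin at EC80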
S1P3 ag: S1P3 (human) receptor agonism. S1P3 NFAT-BLA reporter cells, FRET ratio; relative to 1 µM S1P, basal subtracted. activation, % at 4.5 µM. 0.1% of 60,000 active;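 active = activation above the screen-wide mean plus 3 SD, cut at about 4.5% in these data, passing the limit was not always enough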
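Assay system: stable CHO line with human S1P3, Gα16, NFAT-BLA reporter; Detection: FRET β-lactamase substrate fluorescence, excitation 405 nm, 460/535 nm emission ratio, background-subtracted; Read-out: percent activation versus median 1 µM S1P response, basal-subtracted, per plate; Incubation: cells plated overnight, compound 4 h 37 °C, substrate 2 h RT.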
M1 agonist: activates the M1 muscarinic receptor | CHO-M1 cells, Fluo-4 calcium fluorescence, agonist mode; stronger effect = higher value | B-score at 10 µM | 3% of 64,000 active;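 active = fluorescence rise, raw or as B-score row- and column-corrected plate score, outside the 99.7% band of its plate's samples, either direction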
D1 allo mod: allosterically modulates the human D1 dopamine receptor; 5.9% of 58,000 active; B-score at 10 µM; HEK293 D1, CRE-luciferase, dopamine EC30 potentiation; actives deviate in either direction; P21728;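 active = luminescence count or its row- and column-corrected plate score outside the 99.7% band of the plate's sample wells, on either side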
Target sequence (P21728 whole entry, looked up): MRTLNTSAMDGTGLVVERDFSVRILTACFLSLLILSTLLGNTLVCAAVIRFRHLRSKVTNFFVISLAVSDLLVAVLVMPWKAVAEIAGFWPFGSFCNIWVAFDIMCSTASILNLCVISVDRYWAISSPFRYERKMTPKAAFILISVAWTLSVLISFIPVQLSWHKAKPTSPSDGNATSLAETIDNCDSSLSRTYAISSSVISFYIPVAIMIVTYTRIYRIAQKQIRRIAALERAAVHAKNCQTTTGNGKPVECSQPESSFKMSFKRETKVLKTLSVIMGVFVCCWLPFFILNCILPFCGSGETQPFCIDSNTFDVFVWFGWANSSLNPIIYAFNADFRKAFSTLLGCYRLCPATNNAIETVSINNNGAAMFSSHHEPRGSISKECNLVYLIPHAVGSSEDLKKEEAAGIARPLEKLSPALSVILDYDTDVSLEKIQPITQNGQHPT
M1 antag conf: confirmation of rat M1 muscarinic receptor antagonists; shares compounds with M1 antagonist; CHO-M1 cells, Fluo-4 calcium, ACh EC80 antagonism; stronger effect = lower value; calcium response (max-min fluorescence) at 10 µM; 43% of 1,700 active;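 active = calcium response below the same-plate mean of wells given acetylcholine alone at its 80%-effect dose, minus 3 SD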;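 also: raw fluorescence intensity difference in arbitrary instrument units and not normalized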
mGluR4 antag: mGluR4 (human) activity, M1 antagonist secondary assay | shares compounds with M1 antagonist | CHO-mGluR4 calcium flux, Fluo-4 fluorescence, glutamate EC80; stronger effect = lower value | fluorescence response (max-min) at 10 µM | 0.9% of 1,700 active | AID 678;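 active = fluorescence response below the plate's average for near-maximal glutamate wells, less 3 SD of those wells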;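 also: raw unnormalized fluorescence span taken in the window right after glutamate addition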
The depositor's hits bear a star.

What do the screens show for `N#CCSC1=Nc2ccccc2C2=NC(CCC(=O)N3CCN(c4ccccc4)CC3)C(=O)N12` (stereo not given)?
M1 antagonist: -0.505; M1 agonist: 1.52; D1 allo mod: -0.249

Results for CC(=O)OCCCN1C(=O)c2ccc(Br)cc2C1=O ?
M1 antagonist: -0.43; S1P3 ag: 0.4; M1 agonist: -0.477; D1 allo mod: 0.61

Results for CCOC(=O)c1c(C2COc3ccccc3O2)csc1NC(=O)c1ccco1 (stereo not given) ?
M1 antagonist: -0.0713; S1P3 ag: -0.4; M1 agonist: 0.633; D1 allo mod: 0.465

What do the screens show for `CN(C(=O)COC(=O)c1nc(-c2ccccc2)n(-c2ccccc2)n1)C1CCS(=O)(=O)C1` (stereo not given)?
M1 antagonist: -4.76*; S1P1 ag-PAM: -1.9; S1P3 ag: -1.5; M1 agonist: 0.325; M1 antag conf: 231*; mGluR4 antag: 211

What do the screens show for `O=C(COC(=O)c1ccccc1Oc1ccccc1)NC1CCS(=O)(=O)C1` (stereo not given)?
M1 antagonist: -1.5*; S1P1 ag-PAM: 10.1; S1P3 ag: 0.8; M1 agonist: 0.0534; D1 allo mod: 0.381; M1 antag conf: 617; mGluR4 antag: 236

Results for CCC1C2CN(C(C)=O)CC=C2C(C#N)=C(N)C1(C#N)C#N (stereo not given) ?
M1 antagonist: -0.24; S1P1 ag-PAM: 4.4; S1P3 ag: 0.2; M1 agonist: -0.489; D1 allo mod: -0.881

Results for CCC(Sc1nc(C)cc(=O)[nH]1)C(=O)Nc1nnc(C)s1 (stereo not given) ?
M1 antagonist: -2.46*; S1P1 ag-PAM: 8.1; S1P3 ag: -0.4; M1 agonist: -0.282; D1 allo mod: 0.54; M1 antag conf: 522; mGluR4 antag: 184

How did Cc1cc(C)nc(N2CCN(c3nc(C)cc(C)n3)CC2)n1 do in these assays?
M1 antagonist: -7.67*; S1P1 ag-PAM: -18.3; S1P3 ag: 0.1; M1 agonist: -0.259; D1 allo mod: -0.84; M1 antag conf: 719; mGluR4 antag: 217

Results for C=CCN1C(=Nc2cccnc2)SCC1(O)c1ccc(C)cc1 (stereo not given) ?
M1 antagonist: -2.19*; S1P1 ag-PAM: 77.1*; S1P3 ag: -0.4; M1 agonist: 2.04; D1 allo mod: -0.193; M1 antag conf: 478*; mGluR4 antag: 203

What do the screens show for `CCN1CCN(c2ccc(NC(=O)COc3ccccc3Cl)cc2)CC1`?
M1 antagonist: -8.96*; S1P1 ag-PAM: -17.3; S1P3 ag: -1.4; M1 agonist: 0.00174; D1 allo mod: -4.95*; M1 antag conf: 322*; mGluR4 antag: 168

How did COc1ccc(C(=O)N2CCC(C(=O)Nc3ccccc3OC)CC2)cc1 do in these assays?
M1 antagonist: -4.99*; S1P1 ag-PAM: -0.2; S1P3 ag: -0.6; M1 agonist: 0.19; D1 allo mod: -0.344; M1 antag conf: 644; mGluR4 antag: 249

How did O=C1CC(N2CCN(c3nc4ccccc4s3)CC2)C(=O)N1Cc1cccs1 (stereo not given) do in these assays?
M1 antagonist: -0.923; S1P3 ag: -1.0; M1 agonist: -1.32; D1 allo mod: -0.51

How did COc1ccccc1N1CCN(C(=O)COc2ccc(Cl)cc2)CC1 do in these assays?
M1 antagonist: -1; S1P1 ag-PAM: 13.1; S1P3 ag: -0.7; M1 agonist: -0.8

Results for COc1c(C)cc(Br)cc1C(=O)O ?
M1 antagonist: -12.6*; S1P3 ag: -0.8; M1 agonist: 0.484; D1 allo mod: -0.283; M1 antag conf: 710; mGluR4 antag: 203

What do the screens show for `CCN1CCN(c2ccc(NC(=O)c3cccnc3)cc2Cl)CC1`?
M1 antagonist: -3.56*; S1P1 ag-PAM: -3.9; S1P3 ag: 0.6; M1 agonist: -0.863; D1 allo mod: -1.28; M1 antag conf: 460*; mGluR4 antag: 190

What do the screens show for `O=C(CCNS(=O)(=O)c1cccc2nonc12)N1CCN(c2cccc(Cl)c2)CC1`?
M1 antagonist: -3.13*; M1 agonist: 0.187; M1 antag conf: 253*; mGluR4 antag: 251

What do the screens show for `COc1ccccc1CN(Cc1nc2ccccc2c(=O)[nH]1)C(=O)Nc1ccccc1`?
M1 antagonist: 1.64; S1P1 ag-PAM: 6.4; S1P3 ag: -0.9; M1 agonist: 1.38; D1 allo mod: -0.0328

Results for O=c1c2c(nc3n1CCCCC3)-c1ccccc1CC21CCCC1 ?
M1 antagonist: -8.22*; S1P1 ag-PAM: 16.6; S1P3 ag: -0.5; M1 agonist: -0.894; D1 allo mod: -0.185; M1 antag conf: 314*; mGluR4 antag: 264

How did COc1cccc(NC(=O)c2ocnc2C)c1 do in these assays?
M1 antagonist: 0.74; S1P1 ag-PAM: -8.5; S1P3 ag: 0.1; M1 agonist: 0.784; D1 allo mod: -1.3

What do the screens show for `C=CCc1ccc(OCCCCCN2CCOCC2)c(OC)c1`?
M1 antagonist: -7.02*; S1P1 ag-PAM: 11.7; S1P3 ag: -0.4; M1 agonist: 0.701; D1 allo mod: 0.158; M1 antag conf: 102*; mGluR4 antag: 227

How did O=C(NCc1ccccc1F)C1CCCN1C(=O)NCc1ccccc1 (stereo not given) do in these assays?
M1 antagonist: 0.412; S1P1 ag-PAM: 2.4; S1P3 ag: 1.1; M1 agonist: -0.141; D1 allo mod: 0.0528

Results for CSc1nc2sc3c(c2c(=O)n1C1CCCCC1)CCN(C)C3 ?
M1 antagonist: -4.76*; S1P1 ag-PAM: 3.1; S1P3 ag: -1.7; M1 agonist: -0.0382; M1 antag conf: 185*; mGluR4 antag: 218

How did O=C(CCS(=O)(=O)c1cccc2nonc12)N1CCN(c2ccc(F)cc2)CC1 do in these assays?
M1 antagonist: -6.86*; M1 agonist: 0.0405; D1 allo mod: -0.108; M1 antag conf: 622; mGluR4 antag: 303

Results for CCOC(=O)/C=C1\SCC(=O)N1CC(=O)Nc1ccc2c(c1)CCC2 ?
M1 antagonist: -1.9*; S1P1 ag-PAM: -17.0; S1P3 ag: -0.2; M1 agonist: 0.39; D1 allo mod: 0.039; M1 antag conf: 652; mGluR4 antag: 183

How did COc1ccc(CCN2C(=O)CC(Sc3ncccc3C(=O)O)C2=O)cc1OC (stereo not given) do in these assays?
M1 antagonist: -2.39*; M1 agonist: 0.37; D1 allo mod: 0.23; M1 antag conf: 716; mGluR4 antag: 180
